# Test results published in ChEMBL document CHEMBL1123045, “Synthesis of high specific activity [75Br]- and [77Br]bromperidol and tissue distribution studies in the rat” (J Med Chem, 1985).
# Experiments:
# Rattus norvegicus [1] = assay: Distribution in brain of rat, 1 hr after intravenous administered, injected dose/gm; format: ADME, organism-based; conditions: in vivo
# Procedure, shortened: (§1)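 [77Br]Bromperidol at high specific activity (50-100 µCi in 0.1 mL 0.9% NaCl, pH 3) given into the femoral vein of 300-320-g female Sprague-Dawley rats under light ether anesthesia. At each time point, groups of five were decapitated after cardiac-puncture blood sampling. Organs were dissected, blotted, weighed and gamma-counted against an injectate standard. Values are % injected dose/g, mean ± SD, n=5.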
# Rattus norvegicus [2] = assay: Distribution in rat fat 1 hr after intravenous administration, injected dose/gm; format: ADME, organism-based, Adipose tissue; conditions: in vivo; procedure, shortened: as §1
# Rattus norvegicus [3] = assay: Distribution in rat fat 30 min after intravenous administration, injected dose/gm; format: ADME, organism-based, Adipose tissue; conditions: in vivo, 0.5 h; procedure, shortened: as §1
# Rattus norvegicus [4] = assay: Distribution in rat skin 30 min after intravenous administration, injected dose/gm; format: ADME, organism-based; conditions: in vivo, 0.5 h
# Procedure, shortened: (§2)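 Female Sprague-Dawley rats (300-320 g) under light ether anesthesia received a single injection of [77Br]-labeled tracer (50-100 µCi in 0.1 mL 0.9% NaCl, pH 3) into the femoral vein. Groups of five were decapitated at set times after a cardiac-puncture blood sample. Organs were dissected, blotted and weighed, and counted in a NaI(Tl) well γ-counter. Values are %ID/g against an injectate standard, mean ± SD (n=5).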
# Rattus norvegicus [5] = assay: Distribution in rat intestine 4 hr after intravenous administration, injected dose/gm; format: ADME, organism-based; conditions: in vivo; procedure, shortened: as §1
# Rattus norvegicus [6] = assay: Distribution in rat kidney, 6 hr after intravenous administration, injected dose/gm; format: ADME, organism-based; conditions: in vivo; procedure, shortened: as §1
# Rattus norvegicus [7] = assay: Distribution in brain of rat, 15 min after intravenous administered, injected dose/gm; format: ADME, organism-based; conditions: in vivo, 0.25 h; procedure, shortened: as §1
# Rattus norvegicus [8] = assay: Distribution in rat heart 1 hr after intravenous administration, injected dose/gm; format: ADME, organism-based; conditions: in vivo; procedure, shortened: as §1
# Rattus norvegicus [9] = assay: Distribution in rat fat 2 hr after intravenous administration, injected dose/gm; format: ADME, organism-based, Adipose tissue; conditions: in vivo; procedure, shortened: as §1
# Rattus norvegicus [10] = assay: Distribution in rat lungs 15 min after intravenous administration, injected dose/gm; format: ADME, organism-based, Lung; conditions: in vivo, 0.25 h; procedure, shortened: as §2
# Rattus norvegicus [11] = assay: Distribution in rat pancreas 5 min after intravenous administration, injected dose/gm; format: ADME, organism-based; conditions: in vivo; procedure, shortened: as §2
# Rattus norvegicus [12] = assay: Distribution in blood of rat, 8 hr after intravenous administration, injected dose/gm; format: ADME, organism-based; conditions: in vivo; procedure, shortened: as §1
# Rattus norvegicus [13] = assay: Distribution in blood of rat 5 min after intravenous administration, injected dose/gm; format: ADME, organism-based; conditions: in vivo; procedure, shortened: as §1
# Rattus norvegicus [14] = assay: Distribution in rat liver 30 min after intravenous administration, injected dose/gm; format: ADME, organism-based; conditions: in vivo, 0.5 h; procedure, shortened: as §2
# Rattus norvegicus [15] = assay: Distribution in rat muscle 15 min after intravenous administration, injected dose/gm; format: ADME, organism-based, Muscle tissue; conditions: in vivo, 0.25 h; procedure, shortened: as §2
# Rattus norvegicus [16] = assay: Distribution in brain of rat, 5 min after intravenous administered, injected dose/gm; format: ADME, organism-based; conditions: in vivo; procedure, shortened: as §1
# Rattus norvegicus [17] = assay: Distribution in rat lungs 1 hr after intravenous administration, injected dose/gm; format: ADME, organism-based, Lung; conditions: in vivo; procedure, shortened: as §2
# Rattus norvegicus [18] = assay: Distribution in rat muscle 2 hr after intravenous administration, injected dose/gm; format: ADME, organism-based, Muscle tissue; conditions: in vivo; procedure, shortened: as §2
# Rattus norvegicus [19] = assay: Distribution in rat heart 5 min after intravenous administration, injected dose/gm; format: ADME, organism-based; conditions: in vivo; procedure, shortened: as §1
# Rattus norvegicus [20] = assay: Distribution in rat pancreas 30 min after intravenous administration, injected dose/gm; format: ADME, organism-based; conditions: in vivo, 0.5 h; procedure, shortened: as §2
# Rattus norvegicus [21] = assay: Distribution in rat uterus 5 min after intravenous administration, injected dose/gm; format: ADME, organism-based; conditions: in vivo; procedure, shortened: as §2
# Rattus norvegicus [22] = assay: Distribution in rat intestine 6 hr after intravenous administration, injected dose/gm; format: ADME, organism-based; conditions: in vivo; procedure, shortened: as §1
# Rattus norvegicus [23] = assay: Distribution in rat pancreas 6 hr after intravenous administration, injected dose/gm; format: ADME, organism-based; conditions: in vivo; procedure, shortened: as §2
# Rattus norvegicus [24] = assay: Distribution in blood of rat, 6 hr after intravenous administration, injected dose/gm; format: ADME, organism-based; conditions: in vivo; procedure, shortened: as §1
# Rattus norvegicus [25] = assay: Distribution in rat heart 30 min after intravenous administration, injected dose/gm; format: ADME, organism-based; conditions: in vivo, 0.5 h; procedure, shortened: as §1
# Rattus norvegicus [26] = assay: Distribution in blood of rat, 1 hr after intravenous administration, injected dose/gm; format: ADME, organism-based; conditions: in vivo; procedure, shortened: as §1
# Rattus norvegicus [27] = assay: Distribution in rat heart 2 hr after intravenous administration, injected dose/gm; format: ADME, organism-based; conditions: in vivo; procedure, shortened: as §1
# Rattus norvegicus [28] = assay: Distribution in rat heart 8 hr after intravenous administration, injected dose/gm; format: ADME, organism-based; conditions: in vivo; procedure, shortened: as §1
# Rattus norvegicus [29] = assay: Distribution in rat lungs 2 hr after intravenous administration, injected dose/gm; format: ADME, organism-based, Lung; conditions: in vivo; procedure, shortened: as §2
# Rattus norvegicus [30] = assay: Distribution in rat pancreas 8 hr after intravenous administration, injected dose/gm; format: ADME, organism-based; conditions: in vivo; procedure, shortened: as §2
# Rattus norvegicus [31] = assay: Distribution in rat spleen 30 min after intravenous administration, injected dose/gm; format: ADME, organism-based; conditions: in vivo, 0.5 h; procedure, shortened: as §2
# Rattus norvegicus [32] = assay: Distribution in rat spleen 5 min after intravenous administration, injected dose/gm; format: ADME, organism-based; conditions: in vivo; procedure, shortened: as §2
# Rattus norvegicus [33] = assay: Distribution in rat lungs 8 hr after intravenous administration, injected dose/gm; format: ADME, organism-based, Lung; conditions: in vivo; procedure, shortened: as §2
# Rattus norvegicus [34] = assay: Distribution in rat skin 1 hr after intravenous administration, injected dose/gm; format: ADME, organism-based; conditions: in vivo; procedure, shortened: as §2
# Rattus norvegicus [35] = assay: Distribution in rat spleen 6 hr after intravenous administration, injected dose/gm; format: ADME, organism-based; conditions: in vivo; procedure, shortened: as §2
# Rattus norvegicus [36] = assay: Distribution in rat spleen 2 hr after intravenous administration, injected dose/gm; format: ADME, organism-based; conditions: in vivo; procedure, shortened: as §2
# Rattus norvegicus [37] = assay: Distribution in rat spleen 4 hr after intravenous administration, injected dose/gm; format: ADME, organism-based; conditions: in vivo; procedure, shortened: as §2
# Rattus norvegicus [38] = assay: Distribution in rat uterus 6 hr after intravenous administration, injected dose/gm; format: ADME, organism-based; conditions: in vivo; procedure, shortened: as §2
# Rattus norvegicus [39] = assay: Distribution in rat lungs 6 hr after intravenous administration, injected dose/gm; format: ADME, organism-based, Lung; conditions: in vivo; procedure, shortened: as §2
# Rattus norvegicus [40] = assay: Distribution in rat kidney, 30 min after intravenous administration, injected dose/gm; format: ADME, organism-based; conditions: in vivo, 0.5 h; procedure, shortened: as §1
# Rattus norvegicus [41] = assay: Distribution in rat spleen 15 min after intravenous administration, injected dose/gm; format: ADME, organism-based; conditions: in vivo, 0.25 h; procedure, shortened: as §2
# Rattus norvegicus [42] = assay: Distribution in brain of rat, 2 hr after intravenous administered, injected dose/gm; format: ADME, organism-based; conditions: in vivo; procedure, shortened: as §1
# Rattus norvegicus [43] = assay: Distribution in rat pancreas 4 hr after intravenous administration, injected dose/gm; format: ADME, organism-based; conditions: in vivo; procedure, shortened: as §2
# Rattus norvegicus [44] = assay: Distribution in rat intestine 5 min after intravenous administration, injected dose/gm; format: ADME, organism-based; conditions: in vivo; procedure, shortened: as §1
# Rattus norvegicus [45] = assay: Distribution in rat uterus 30 min after intravenous administration, injected dose/gm; format: ADME, organism-based; conditions: in vivo, 0.5 h; procedure, shortened: as §2
# Rattus norvegicus [46] = assay: Distribution in rat uterus 4 hr after intravenous administration, injected dose/gm; format: ADME, organism-based; conditions: in vivo; procedure, shortened: as §2
# Rattus norvegicus [47] = assay: Distribution in rat lungs 5 min after intravenous administration, injected dose/gm; format: ADME, organism-based, Lung; conditions: in vivo; procedure, shortened: as §2
# Rattus norvegicus [48] = assay: Distribution in rat kidney, 5 min after intravenous administration, injected dose/gm; format: ADME, organism-based; conditions: in vivo; procedure, shortened: as §1
# Rattus norvegicus [49] = assay: Distribution in rat kidney, 4 hr after intravenous administration, injected dose/gm; format: ADME, organism-based; conditions: in vivo; procedure, shortened: as §1
# Rattus norvegicus [50] = assay: Distribution in rat pancreas 15 min after intravenous administration, injected dose/gm; format: ADME, organism-based; conditions: in vivo, 0.25 h; procedure, shortened: as §2
structure (smiles),measurement,setting,value
O=C(CCCN1CCC(O)(c2ccc(Br)cc2)CC1)c1ccc(F)cc1 [BROMPERIDOL],Distribution,Rattus norvegicus [1],2.48%
same,Distribution,Rattus norvegicus [2],0.22%
same,Distribution,Rattus norvegicus [3],0.2%
same,Distribution,Rattus norvegicus [4],0.2%
same,Distribution,Rattus norvegicus [5],0.76%
same,Distribution,Rattus norvegicus [6],1.93%
same,Distribution,Rattus norvegicus [7],3.04%
same,Distribution,Rattus norvegicus [8],0.55%
same,Distribution,Rattus norvegicus [9],0.18%
same,Distribution,Rattus norvegicus [10],6.29%
same,Distribution,Rattus norvegicus [11],3.16%
same,Distribution,Rattus norvegicus [12],0.02%
same,Distribution,Rattus norvegicus [13],0.12%
same,Distribution,Rattus norvegicus [14],2.5%
same,Distribution,Rattus norvegicus [15],0.32%
same,Distribution,Rattus norvegicus [16],2.26%
same,Distribution,Rattus norvegicus [17],4.19%
same,Distribution,Rattus norvegicus [18],0.15%
same,Distribution,Rattus norvegicus [19],2.29%
same,Distribution,Rattus norvegicus [20],5.2%
same,Distribution,Rattus norvegicus [21],1.91%
same,Distribution,Rattus norvegicus [22],0.98%
same,Distribution,Rattus norvegicus [23],2.83%
same,Distribution,Rattus norvegicus [24],0.03%
same,Distribution,Rattus norvegicus [25],1.07%
same,Distribution,Rattus norvegicus [26],0.06%
same,Distribution,Rattus norvegicus [27],0.46%
same,Distribution,Rattus norvegicus [28],0.3%
same,Distribution,Rattus norvegicus [29],2.1%
same,Distribution,Rattus norvegicus [30],2.05%
same,Distribution,Rattus norvegicus [31],4.43%
same,Distribution,Rattus norvegicus [32],3.02%
same,Distribution,Rattus norvegicus [33],1.14%
same,Distribution,Rattus norvegicus [34],0.2%
same,Distribution,Rattus norvegicus [35],1.76%
same,Distribution,Rattus norvegicus [36],2.69%
same,Distribution,Rattus norvegicus [37],1.92%
same,Distribution,Rattus norvegicus [38],1.2%
same,Distribution,Rattus norvegicus [39],1.24%
same,Distribution,Rattus norvegicus [40],5.01%
same,Distribution,Rattus norvegicus [41],3.29%
same,Distribution,Rattus norvegicus [42],1.85%
same,Distribution,Rattus norvegicus [43],3.51%
same,Distribution,Rattus norvegicus [44],0.39%
same,Distribution,Rattus norvegicus [45],3%
same,Distribution,Rattus norvegicus [46],1.07%
same,Distribution,Rattus norvegicus [47],13.6%
same,Distribution,Rattus norvegicus [48],4.96%
same,Distribution,Rattus norvegicus [49],1.95%
same,Distribution,Rattus norvegicus [50],4.72%
